Experiments:
[1] = Inhibition of Trypanosoma brucei GSK3 using biotinylated GSP2 substrate by flashplate assay
Summary of the method: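 Radiometric Flashplate assay: 2.5 nM TbGSK3 short, 1 μM biotinylated GSP2, 1 μM ATP plus [γ-33P]-ATP. 10-point titration 30 μM to 0.3 nM final, 1% DMSO. IC50 averaged over two or more experiments; standard GW8510 used for reproducibility (MSR).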

[2] = biological target: Glycogen synthase kinase-3 (Homo sapiens, UniProt P49840+P49841); assay: Inhibition of human GSK3 using biotinylated GSP2 substrate by flashplate assay; format: protein assay
[3] = Selectivity ratio, ratio of IC50 for human GSK3 to IC50 Trypanosoma brucei GSK3
CDK2/Cyclin A2 = CDK2/Cyclin A2 (Homo sapiens, UniProt P24941); assay: Inhibition of human CDK2/cyclin A using Biotin-C6-PKTPKKAKKL substrate; format: protein-complex assay
[4] = Selectivity ratio, ratio of IC50 for human CDK2/cyclin A to IC50 for Trypanosoma brucei GSK3
[5] = test system: Trypanosoma brucei brucei; assay: Trypanocidal activity against bloodstream stage of Trypanosoma brucei brucei assessed as inhibition of proliferation after 72 hrs; format: functional, organism-based
Summary of the method: (§1)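 Resazurin viability assay: 2 × 10³ cells/well (MRC5 in MEM + 10% FBS; bloodstream-form T. b. brucei in appropriate medium), compounds 50 μM to 0.5 nM, 37 °C, 5% CO₂ for 69 h, then resazurin 50 μM final for further 4 h; fluorescence read. Concentration giving 50% growth inhibition over 72 h; average of two or more experiments.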

MRC5 = assay: Cytotoxicity against human MRC5 cells assessed as growth inhibition after 72 hrs; format: cell-based; settings: MRC5, 72 h; summary of the method: as §1
[6] = biological target: Dual specificity mitogen-activated protein kinase kinase 1 (Homo sapiens) (UniProt Q02750); assay: Inhibition of MKK1 (unknown origin) assessed as residual enzyme activity at 10 uM
Sequence of Dual specificity mitogen-activated protein kinase kinase 1 (Homo sapiens) (Q02750 whole entry): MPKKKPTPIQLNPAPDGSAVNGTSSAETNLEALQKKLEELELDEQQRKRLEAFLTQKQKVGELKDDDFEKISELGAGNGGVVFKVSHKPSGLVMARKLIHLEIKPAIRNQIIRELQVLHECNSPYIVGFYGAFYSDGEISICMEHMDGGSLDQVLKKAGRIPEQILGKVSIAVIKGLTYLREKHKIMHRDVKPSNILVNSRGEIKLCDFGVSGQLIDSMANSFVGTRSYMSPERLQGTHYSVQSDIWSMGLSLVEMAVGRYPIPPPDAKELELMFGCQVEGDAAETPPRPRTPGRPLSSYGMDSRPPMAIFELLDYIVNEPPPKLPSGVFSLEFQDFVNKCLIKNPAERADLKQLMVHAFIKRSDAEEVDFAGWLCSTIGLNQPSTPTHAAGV

[7] = biological target: Mitogen-activated protein kinase 1 (Homo sapiens) (UniProt P28482); assay: Inhibition of ERK2 (unknown origin) assessed as residual enzyme activity at 10 uM
Sequence of Mitogen-activated protein kinase 1 (Homo sapiens) (P28482 whole entry): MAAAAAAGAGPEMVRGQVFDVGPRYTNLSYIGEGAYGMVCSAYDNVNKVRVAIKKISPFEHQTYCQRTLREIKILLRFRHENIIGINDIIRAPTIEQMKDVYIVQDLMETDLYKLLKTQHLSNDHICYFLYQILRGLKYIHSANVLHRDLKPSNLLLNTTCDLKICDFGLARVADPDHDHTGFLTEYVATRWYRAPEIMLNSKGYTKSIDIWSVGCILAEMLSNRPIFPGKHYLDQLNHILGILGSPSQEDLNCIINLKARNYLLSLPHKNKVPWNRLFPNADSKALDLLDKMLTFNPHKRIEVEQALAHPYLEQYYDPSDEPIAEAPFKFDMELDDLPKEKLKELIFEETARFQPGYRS

[8] = biological target: Mitogen-activated protein kinase 8 (Homo sapiens) (UniProt P45983); assay: Inhibition of JNK1 (unknown origin) assessed as residual enzyme activity at 10 uM
Sequence of Mitogen-activated protein kinase 8 (Homo sapiens) (P45983 whole entry): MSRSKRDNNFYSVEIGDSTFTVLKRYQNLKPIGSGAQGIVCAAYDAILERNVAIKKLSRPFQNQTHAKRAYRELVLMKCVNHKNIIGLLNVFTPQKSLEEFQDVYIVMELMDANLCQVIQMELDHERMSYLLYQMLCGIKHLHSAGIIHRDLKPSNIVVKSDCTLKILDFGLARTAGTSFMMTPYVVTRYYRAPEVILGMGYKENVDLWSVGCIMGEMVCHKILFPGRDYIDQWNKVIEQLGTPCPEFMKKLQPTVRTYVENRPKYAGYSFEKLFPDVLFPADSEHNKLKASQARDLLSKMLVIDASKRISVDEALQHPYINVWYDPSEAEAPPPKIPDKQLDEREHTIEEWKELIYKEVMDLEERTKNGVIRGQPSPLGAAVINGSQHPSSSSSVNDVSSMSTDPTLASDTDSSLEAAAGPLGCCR

[9] = biological target: Mitogen-activated protein kinase 9 (Homo sapiens) (UniProt P45984); assay: Inhibition of JNK2 (unknown origin) assessed as residual enzyme activity at 10 uM
[10] = biological target: T1, Mitogen-activated protein kinase 15 (Homo sapiens) (UniProt Q8TD08); assay: Inhibition of ERK8 (unknown origin) assessed as residual enzyme activity at 10 uM
T1 sequence (whole entry): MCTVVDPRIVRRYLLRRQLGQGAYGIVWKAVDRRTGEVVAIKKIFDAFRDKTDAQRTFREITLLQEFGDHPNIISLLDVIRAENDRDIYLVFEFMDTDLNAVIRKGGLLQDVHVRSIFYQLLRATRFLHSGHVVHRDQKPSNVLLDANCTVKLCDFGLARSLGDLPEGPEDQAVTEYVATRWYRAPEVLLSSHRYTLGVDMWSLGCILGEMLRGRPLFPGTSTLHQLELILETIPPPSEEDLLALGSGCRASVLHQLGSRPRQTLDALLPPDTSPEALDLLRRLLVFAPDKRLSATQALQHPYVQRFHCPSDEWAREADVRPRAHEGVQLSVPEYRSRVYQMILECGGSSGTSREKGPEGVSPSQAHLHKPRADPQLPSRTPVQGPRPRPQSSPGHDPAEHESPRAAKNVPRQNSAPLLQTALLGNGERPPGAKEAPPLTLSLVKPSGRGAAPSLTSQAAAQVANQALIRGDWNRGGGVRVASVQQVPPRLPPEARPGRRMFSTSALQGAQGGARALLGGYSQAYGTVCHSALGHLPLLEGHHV

[11] = biological target: MAP kinase-activated protein kinase 2 (Homo sapiens) (UniProt P49137); assay: Inhibition of MAPKAP-K2 (unknown origin) assessed as residual enzyme activity at 10 uM
Sequence of MAP kinase-activated protein kinase 2 (Homo sapiens) (P49137 whole entry, looked up): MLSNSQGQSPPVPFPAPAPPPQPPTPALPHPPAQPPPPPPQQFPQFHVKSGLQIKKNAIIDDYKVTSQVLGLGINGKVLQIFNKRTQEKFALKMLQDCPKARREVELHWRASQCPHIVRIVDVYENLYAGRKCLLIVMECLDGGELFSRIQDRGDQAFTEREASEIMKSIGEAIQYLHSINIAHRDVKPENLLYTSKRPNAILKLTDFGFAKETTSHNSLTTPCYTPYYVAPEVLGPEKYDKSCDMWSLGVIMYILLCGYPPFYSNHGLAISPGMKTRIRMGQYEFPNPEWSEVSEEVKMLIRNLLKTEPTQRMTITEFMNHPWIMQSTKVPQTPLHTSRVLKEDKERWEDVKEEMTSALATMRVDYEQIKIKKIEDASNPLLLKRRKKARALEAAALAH

[12] = biological target: Glycogen synthase kinase-3 beta (Homo sapiens) (UniProt P49841); assay: Inhibition of GSK3b (unknown origin) assessed as residual enzyme activity at 10 uM
Sequence of Glycogen synthase kinase-3 beta (Homo sapiens) (P49841 whole entry, looked up): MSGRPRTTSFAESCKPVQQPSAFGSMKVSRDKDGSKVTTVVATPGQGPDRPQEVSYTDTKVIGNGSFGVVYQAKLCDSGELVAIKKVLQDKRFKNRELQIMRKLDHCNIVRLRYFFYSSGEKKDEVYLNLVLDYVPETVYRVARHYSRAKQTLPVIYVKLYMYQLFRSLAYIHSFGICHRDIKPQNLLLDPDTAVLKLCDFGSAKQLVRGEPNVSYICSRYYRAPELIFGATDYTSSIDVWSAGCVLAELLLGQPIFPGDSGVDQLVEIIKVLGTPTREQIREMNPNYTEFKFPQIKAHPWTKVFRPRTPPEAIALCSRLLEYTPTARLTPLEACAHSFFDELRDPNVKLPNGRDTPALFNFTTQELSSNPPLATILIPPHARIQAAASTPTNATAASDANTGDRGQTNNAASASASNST

[13] = biological target: Cyclin-dependent kinase 2 (Homo sapiens) (UniProt P24941); assay: Inhibition of CDK2 (unknown origin) assessed as residual enzyme activity at 10 uM
[14] = biological target: Maternal embryonic leucine zipper kinase (Homo sapiens) (UniProt Q14680); assay: Inhibition of MELK (unknown origin) assessed as residual enzyme activity at 10 uM
Sequence of Maternal embryonic leucine zipper kinase (Homo sapiens) (Q14680 whole entry, looked up): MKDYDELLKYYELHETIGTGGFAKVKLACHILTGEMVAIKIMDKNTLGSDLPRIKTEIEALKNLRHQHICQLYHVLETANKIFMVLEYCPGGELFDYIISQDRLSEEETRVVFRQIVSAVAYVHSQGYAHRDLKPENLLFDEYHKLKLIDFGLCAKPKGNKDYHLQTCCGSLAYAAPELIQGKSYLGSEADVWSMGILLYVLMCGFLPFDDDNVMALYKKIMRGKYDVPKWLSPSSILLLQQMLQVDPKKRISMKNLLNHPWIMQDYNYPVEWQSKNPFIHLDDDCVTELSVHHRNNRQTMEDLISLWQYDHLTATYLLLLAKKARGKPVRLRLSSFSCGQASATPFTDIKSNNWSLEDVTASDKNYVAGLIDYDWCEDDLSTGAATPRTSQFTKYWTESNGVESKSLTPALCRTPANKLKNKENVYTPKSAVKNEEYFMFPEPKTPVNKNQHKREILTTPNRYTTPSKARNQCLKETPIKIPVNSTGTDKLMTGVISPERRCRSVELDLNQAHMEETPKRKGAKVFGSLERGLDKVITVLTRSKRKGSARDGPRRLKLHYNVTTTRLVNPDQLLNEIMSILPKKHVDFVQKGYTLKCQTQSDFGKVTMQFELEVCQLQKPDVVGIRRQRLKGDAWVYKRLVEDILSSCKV

[15] = biological target: Dual specificity tyrosine-phosphorylation-regulated kinase 1A (Homo sapiens) (UniProt Q13627); assay: Inhibition of DYRK1A (unknown origin) assessed as residual enzyme activity at 10 uM
[16] = biological target: T2, Dual specificity tyrosine-phosphorylation-regulated kinase 2 (Homo sapiens) (UniProt Q92630); assay: Inhibition of DYRK2 (unknown origin) assessed as residual enzyme activity at 10 uM
T2 sequence (whole entry): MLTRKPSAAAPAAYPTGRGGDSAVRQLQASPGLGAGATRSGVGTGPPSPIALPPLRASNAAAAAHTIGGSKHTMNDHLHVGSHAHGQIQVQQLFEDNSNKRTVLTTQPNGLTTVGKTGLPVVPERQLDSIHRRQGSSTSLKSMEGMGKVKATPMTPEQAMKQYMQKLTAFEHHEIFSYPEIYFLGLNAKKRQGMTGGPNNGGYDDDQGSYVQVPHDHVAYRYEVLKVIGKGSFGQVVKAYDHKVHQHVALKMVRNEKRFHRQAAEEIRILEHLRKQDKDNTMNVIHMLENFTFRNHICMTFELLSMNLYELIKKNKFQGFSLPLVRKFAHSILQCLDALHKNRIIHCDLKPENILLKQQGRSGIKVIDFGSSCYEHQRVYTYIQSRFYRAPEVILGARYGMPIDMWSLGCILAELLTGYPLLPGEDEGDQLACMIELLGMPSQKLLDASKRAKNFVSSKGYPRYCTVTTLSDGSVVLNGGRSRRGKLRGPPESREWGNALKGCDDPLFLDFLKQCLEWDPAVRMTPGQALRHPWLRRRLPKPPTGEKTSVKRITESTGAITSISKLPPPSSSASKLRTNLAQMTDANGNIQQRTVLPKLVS

[17] = biological target: T3, Dual specificity tyrosine-phosphorylation-regulated kinase 3 (Homo sapiens) (UniProt O43781); assay: Inhibition of DYRK3 (unknown origin) assessed as residual enzyme activity at 10 uM
T3 sequence (whole entry): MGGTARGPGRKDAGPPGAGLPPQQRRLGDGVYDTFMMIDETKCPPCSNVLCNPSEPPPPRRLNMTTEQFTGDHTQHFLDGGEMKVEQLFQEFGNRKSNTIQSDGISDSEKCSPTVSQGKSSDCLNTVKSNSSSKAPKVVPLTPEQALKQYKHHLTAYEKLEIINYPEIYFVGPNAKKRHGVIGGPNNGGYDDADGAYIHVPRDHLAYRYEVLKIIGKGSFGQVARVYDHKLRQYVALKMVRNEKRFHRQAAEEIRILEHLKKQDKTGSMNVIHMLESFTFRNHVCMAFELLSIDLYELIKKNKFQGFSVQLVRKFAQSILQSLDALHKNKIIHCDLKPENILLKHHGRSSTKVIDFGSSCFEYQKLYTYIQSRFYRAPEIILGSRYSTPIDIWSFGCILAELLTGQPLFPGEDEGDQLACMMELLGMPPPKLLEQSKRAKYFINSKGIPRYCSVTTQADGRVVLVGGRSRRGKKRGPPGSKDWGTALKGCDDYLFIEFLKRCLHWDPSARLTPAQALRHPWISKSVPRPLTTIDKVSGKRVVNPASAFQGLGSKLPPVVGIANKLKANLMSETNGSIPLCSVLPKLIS

[18] = biological target: Serine/threonine-protein kinase pim-1 (Homo sapiens) (UniProt P11309); assay: Inhibition of PIM1 (unknown origin) assessed as residual enzyme activity at 10 uM
Sequence of Serine/threonine-protein kinase pim-1 (Homo sapiens) (P11309 whole entry, looked up): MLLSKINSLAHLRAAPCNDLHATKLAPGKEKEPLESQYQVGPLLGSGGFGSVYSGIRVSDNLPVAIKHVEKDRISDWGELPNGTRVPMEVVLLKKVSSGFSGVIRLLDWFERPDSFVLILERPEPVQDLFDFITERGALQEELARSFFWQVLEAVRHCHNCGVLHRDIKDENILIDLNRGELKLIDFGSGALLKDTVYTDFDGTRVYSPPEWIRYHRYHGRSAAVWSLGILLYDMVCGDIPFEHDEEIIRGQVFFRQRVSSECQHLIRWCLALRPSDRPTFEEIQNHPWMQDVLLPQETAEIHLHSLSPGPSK

[19] = biological target: Serine/threonine-protein kinase pim-3 (Homo sapiens) (UniProt Q86V86); assay: Inhibition of PIM3 (unknown origin) assessed as residual enzyme activity at 10 uM
[20] = biological target: Homeodomain-interacting protein kinase 2 (Homo sapiens) (UniProt Q9H2X6); assay: Inhibition of HIPK2 (unknown origin) assessed as residual enzyme activity at 10 uM
[21] = biological target: Insulin-like growth factor 1 receptor (Homo sapiens) (UniProt P08069); assay: Inhibition of IGF-1R (unknown origin) assessed as residual enzyme activity at 10 uM
Sequence of Insulin-like growth factor 1 receptor (Homo sapiens) (P08069 31-736 limits assumed): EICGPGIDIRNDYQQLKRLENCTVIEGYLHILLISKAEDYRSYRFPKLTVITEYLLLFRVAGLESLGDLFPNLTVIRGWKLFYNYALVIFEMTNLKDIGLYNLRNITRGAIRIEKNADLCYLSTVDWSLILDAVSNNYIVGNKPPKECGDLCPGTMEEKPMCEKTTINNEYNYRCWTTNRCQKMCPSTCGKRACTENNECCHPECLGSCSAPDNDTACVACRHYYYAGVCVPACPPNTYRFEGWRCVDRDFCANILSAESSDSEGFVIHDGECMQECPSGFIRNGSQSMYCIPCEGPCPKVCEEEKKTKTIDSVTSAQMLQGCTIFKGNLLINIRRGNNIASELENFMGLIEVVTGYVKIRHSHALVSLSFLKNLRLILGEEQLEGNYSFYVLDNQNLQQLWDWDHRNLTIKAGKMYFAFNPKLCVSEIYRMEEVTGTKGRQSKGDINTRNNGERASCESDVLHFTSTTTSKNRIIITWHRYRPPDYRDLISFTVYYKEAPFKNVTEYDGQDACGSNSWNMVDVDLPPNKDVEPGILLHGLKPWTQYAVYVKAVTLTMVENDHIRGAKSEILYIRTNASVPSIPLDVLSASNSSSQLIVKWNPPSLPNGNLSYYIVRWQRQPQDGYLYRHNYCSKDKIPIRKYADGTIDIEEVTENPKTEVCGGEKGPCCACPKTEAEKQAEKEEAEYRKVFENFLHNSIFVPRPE
Sequence of Insulin-like growth factor 1 receptor (Homo sapiens) (P08069 741-1367 limits assumed): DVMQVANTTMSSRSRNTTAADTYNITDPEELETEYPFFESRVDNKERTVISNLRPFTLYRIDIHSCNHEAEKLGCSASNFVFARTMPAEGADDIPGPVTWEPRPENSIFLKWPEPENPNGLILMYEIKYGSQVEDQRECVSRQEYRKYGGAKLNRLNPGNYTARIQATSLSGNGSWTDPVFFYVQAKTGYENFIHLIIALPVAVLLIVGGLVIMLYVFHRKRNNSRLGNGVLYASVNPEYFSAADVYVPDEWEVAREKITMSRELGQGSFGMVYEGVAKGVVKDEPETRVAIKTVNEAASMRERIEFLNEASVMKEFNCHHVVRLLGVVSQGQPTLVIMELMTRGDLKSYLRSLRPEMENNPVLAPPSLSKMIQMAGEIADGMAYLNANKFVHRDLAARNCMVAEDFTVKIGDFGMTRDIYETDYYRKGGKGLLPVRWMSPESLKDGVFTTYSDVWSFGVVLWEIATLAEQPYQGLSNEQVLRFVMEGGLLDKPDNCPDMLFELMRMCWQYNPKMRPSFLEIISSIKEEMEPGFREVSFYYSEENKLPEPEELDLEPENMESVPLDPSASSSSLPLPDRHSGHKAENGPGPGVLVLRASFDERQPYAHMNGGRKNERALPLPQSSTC

[22] = biological target: Misshapen-like kinase 1 (Homo sapiens) (UniProt Q8N4C8); assay: Inhibition of MINK1 (unknown origin) assessed as residual enzyme activity at 10 uM

SMILES	IC50 [1] [nM]	IC50 [2] [nM]	Ratio IC50 [3]	IC50 (CDK2/Cyclin A2) [nM]	Ratio IC50 [4]	EC50 [5] [nM]	EC50 (MRC5) [nM]	Activity [6] [%]	Activity [7] [%]	Activity [8] [%]	Activity [9] [%]	Activity [10] [%]	Activity [11] [%]	Activity [12] [%]	Activity [13] [%]	Activity [14] [%]	Activity [15] [%]	Activity [16] [%]	Activity [17] [%]	Activity [18] [%]	also measured
COc1cccc(OC)c1C(=O)Nc1c[nH]nc1C(=O)N[C@H]1CC[C@H](OC)CC1	2	< 5	< 2.5	190	95	500	31000	83	51	77	82	27	33	0	9	100	84	63	100	100	Activity [19]: 94%; Activity [20]: 100%; Activity [21]: 100%
COc1cccc(OC)c1C(=O)Nc1c[nH]nc1C(=O)NCc1ccccc1	1	330	330	> 10000	> 10000	5900	50000	76	92	71	63	47	13	10	38	96	79	28	80	92	Activity [19]: 96%; Activity [20]: 93%; Activity [21]: 79%; Activity [22]: 18%
CO[C@H]1CC[C@H](NC(=O)c2n[nH]cc2NC(=O)c2ccccc2)CC1	24	< 5		38		1300	800	54	18	31	51	14	92	33	1	32	6	3	24	46	Activity [19]: 19%; Activity [20]: 14%; Activity [21]: 96%
CO[C@H]1CC[C@H](NC(=O)c2n[nH]cc2NC(=O)c2ccc(-c3ccccc3)o2)CC1	7	< 5		10	1.4	300	100	17	2	8	15	7	90	0	1	13	1	1	2	13	Activity [19]: 1%; Activity [20]: 4%; Activity [21]: 15%
CO[C@H]1CC[C@H](NC(=O)c2n[nH]cc2NC(=O)C2CCC(F)(F)CC2)CC1	500	8	0.16	1000	2	16000	> 50000														
COc1cccc(OC)c1C(=O)Nc1c[nH]nc1C(=O)NC1CCN(Cc2ccccc2)C1 (stereo unspecified)	8	80	10	> 10000	> 1300	8900	38000														
COc1cccc(OC)c1C(=O)Nc1c[nH]nc1C(=O)Nc1ccccc1	6	70	12	4300	720	11500	> 50000														
CO[C@H]1CC[C@H](NC(=O)c2n[nH]cc2NC(=O)C2CCOCC2)CC1	690	8	0.0012	380	0.55	32000	> 50000														
COCCNC(=O)c1n[nH]cc1NC(=O)c1c(OC)cccc1OC	34	300	8.8	> 10000	> 290	43000	> 50000														
CO[C@H]1CC[C@H](NC(=O)c2n[nH]cc2NC(=O)Cc2c(Cl)cccc2Cl)CC1	230	200	0.87	290	1.3	7300	3100														
COC(=O)c1n[nH]cc1NC(=O)c1c(OC)cccc1OC	520	4500	8.7	> 10000	> 19	> 50000	> 50000														
COc1cccc(OC)c1C(=O)Nc1c[nH]nc1C(=O)NCCN1CCCC1	320	660	2.1	> 10000	> 31	> 50000	> 50000														
